From ChEMBL document CHEMBL1833950, “Inhibition of steroid sulfatase with 4-substituted estrone and estradiol derivatives” (Bioorg Med Chem, 2011)
Each block holds one compound with its values, some of them ahead of it. Calls of active or inactive are those of the source. The rule behind the calls is not given here.

Legend:
Steryl-sulfatase [1] = target: T1, Steryl-sulfatase (Homo sapiens, UniProt P08842); experiment: (§1) Inhibition of human steroid sulfatase using 4-methylumbelliferyl sulfate substrate after 10 mins by fluorescence assay
T1 sequence (P08842 whole entry): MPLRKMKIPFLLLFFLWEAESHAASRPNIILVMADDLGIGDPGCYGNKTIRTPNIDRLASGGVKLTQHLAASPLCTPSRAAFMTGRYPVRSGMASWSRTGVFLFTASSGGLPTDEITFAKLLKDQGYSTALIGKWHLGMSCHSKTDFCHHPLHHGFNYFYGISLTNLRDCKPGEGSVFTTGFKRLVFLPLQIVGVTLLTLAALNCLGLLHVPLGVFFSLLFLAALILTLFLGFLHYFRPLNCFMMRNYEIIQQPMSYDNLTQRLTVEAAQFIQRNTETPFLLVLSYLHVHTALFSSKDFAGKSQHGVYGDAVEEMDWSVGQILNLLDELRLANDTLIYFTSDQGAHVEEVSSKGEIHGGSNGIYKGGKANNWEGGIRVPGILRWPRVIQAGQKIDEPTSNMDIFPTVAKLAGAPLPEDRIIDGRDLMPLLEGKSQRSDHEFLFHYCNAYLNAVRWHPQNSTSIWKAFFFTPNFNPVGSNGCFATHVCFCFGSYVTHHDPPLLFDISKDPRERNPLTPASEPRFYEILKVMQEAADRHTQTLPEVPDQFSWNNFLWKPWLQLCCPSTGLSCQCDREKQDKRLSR
Procedure, shortened: (§2)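 Inhibitor is added in DMSO/Tris (1:1) and the reaction is started with enzyme. 4-MUS is 200 µM final. 4-Methylumbelliferone fluorescence (ex 360/em 460 nm) is followed for 10 min at 25 °C. Triplicates; percent activity is taken versus an inhibitor-free control and IC50 derived.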

[2] = target: T2, Steryl-sulfatase (Homo sapiens) (UniProt P08842); experiment: Inhibition of human steroid sulfatase using 4-methylumbelliferyl sulfate substrate at 50 uM by fluorescence assay
T2 sequence (whole entry): T1 sequence (P08842 whole entry)

[3] = target: T2, Steryl-sulfatase (Homo sapiens); experiment: Inhibition of human steroid sulfatase using 4-methylumbelliferyl sulfate as substrate at 10 uM by fluorescence assay
[4] = target: T2, Steryl-sulfatase (Homo sapiens); experiment: as §1; procedure, shortened: as §2
[5] = target: T2, Steryl-sulfatase (Homo sapiens); experiment: Reversible inhibition of human steroid sulfatase using 4-methylumbelliferyl sulfate as substrate at 50 uM after 10 mins by fluorescence assay
[6] = target: T2, Steryl-sulfatase (Homo sapiens); experiment: Inhibition of human steroid sulfatase using 4-methylumbelliferyl sulfate substrate at 10 uM after 60 mins by fluorescence assay
[7] = Aqueous solubility of the compound; type: physicochemical; conditions: buffer
[8] = target: T2, Steryl-sulfatase (Homo sapiens); experiment: Reversible inhibition of human steroid sulfatase using 4-methylumbelliferyl sulfate substrate assessed as enzyme activity recovery at 1 uM after 60 mins by fluorescence assay; parameters: scale not given: the % may be the effect or the level left
Procedure, shortened: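 Aliquots are assayed with 4 mM 4-MUS at 0 and 60 min. The rest is dialysed against 0.1 M Tris-HCl pH 7.0, 0.1% Triton X-100, with activity measured at 540, 1020 and 1500 min. Triplicates, with an inhibitor-free control.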

Steryl-sulfatase [9] = target: T1, Steryl-sulfatase; experiment: Inhibition of human purified steroid sulfatase; procedure, shortened: as §2
[10] = target: T2, Steryl-sulfatase (Homo sapiens); experiment: (§3) Inhibition of human steroid sulfatase using 4-methylumbelliferyl sulfate substrate after 5 mins by Kitz-Wilson plot analysis
Steryl-sulfatase [11] = target: T1, Steryl-sulfatase; experiment: as §3
[12] = target: T2, Steryl-sulfatase (Homo sapiens); experiment: Ratio of Kinact to Ki for human steroid sulfatase after 5 mins by Kitz-Wilson plot analysis
Steryl-sulfatase [13] = target: T1, Steryl-sulfatase; experiment: Time-dependent inhibition of human steroid sulfatase using 4-methylumbelliferyl sulfate substrate by Kitz-Wilson plot analysis
[14] = target: T2, Steryl-sulfatase (Homo sapiens); experiment: Inhibition of human steroid sulfatase using 4-methylumbelliferyl sulfate substrate at 1 uM after 60 mins by fluorescence assay
Steryl-sulfatase [15] = target: T1, Steryl-sulfatase; experiment: Inhibition of human steroid sulfatase using 4-methylumbelliferyl sulfate substrate over 50 mins by Kitz-Wilson plot analysis
Steryl-sulfatase [16] = target: T1, Steryl-sulfatase; experiment: Mixed type inhibition of human steroid sulfatase using 4-methylumbelliferyl sulfate substrate by Lineweaver-Burk plot analysis
Steryl-sulfatase [17] = target: T1, Steryl-sulfatase; experiment: Non-Competitive inhibition of human steroid sulfatase using 4-methylumbelliferyl sulfate substrate by Lineweaver-Burk plot analysis

- Inhibition activity (active/inactive) [3]: inactive
- inhibition [4]: inactive
- inhibition [5]: < 50%
SMILES: C[C@]12CC[C@@H]3c4cc([N+](=O)[O-])c(O)c(C=O)c4CC[C@H]3[C@@H]1CCC2=O

- inhibition [2]: 45%
SMILES: C=Cc1c(O)ccc2c1CC[C@@H]1[C@@H]2CC[C@]2(C)C(=O)CC[C@@H]12

- solubility [7]: soluble
- Inhibition activity (active/inactive) [3]: inactive
- IC50 (Steryl-sulfatase [1]): 224 µM
SMILES: C[C@]12CC[C@@H]3c4cc(C=O)c(O)c(C=O)c4CC[C@H]3[C@@H]1CCC2=O

- IC50 (Steryl-sulfatase [1]): 3.3 µM
SMILES: C[C@]12CC[C@@H]3c4ccc(O)c(F)c4CC[C@H]3[C@@H]1CCC2=O

- IC50 (Steryl-sulfatase [1]): 26 µM
SMILES: C[C@]12CC[C@@H]3c4cc([N+](=O)[O-])c(O)c([N+](=O)[O-])c4CC[C@H]3[C@@H]1CCC2=O

- Inhibition activity (active/inactive) [3]: inactive
- inhibition [4]: inactive
SMILES: C[C@]12CC[C@@H]3c4cc(C=O)c(O)cc4CC[C@H]3[C@@H]1CCC2=O

- inhibition [2]: 43%
SMILES: C[C@]12CC[C@@H]3c4ccc(O)c(N)c4CC[C@H]3[C@@H]1CC[C@@H]2O

Second part, the compound before the results:

SMILES: C[C@]12CC[C@@H]3c4ccc(O)c([N+](=O)[O-])c4CC[C@H]3[C@@H]1CC[C@@H]2O
- IC50 (Steryl-sulfatase [1]): 2.8 µM

SMILES: C[C@]12CC[C@@H]3c4ccc(O)c(CN)c4CC[C@H]3[C@@H]1CC[C@@H]2O
- inhibition [2]: 4%

SMILES: C[C@]12CC[C@@H]3c4ccc(O)cc4CC[C@H]3[C@@H]1CC[C@@]2(O)Cc1ccccc1
- Ki (Steryl-sulfatase [1]): 250 nM

SMILES: C[C@]12CC[C@@H]3c4cc(C=O)c(O)cc4CC[C@H]3[C@@H]1CC[C@@]2(O)Cc1ccccc1
- inhibition [6]: 15%

SMILES: C[C@]12CC[C@@H]3c4cc([N+](=O)[O-])c(O)cc4CC[C@H]3[C@@H]1CCC2=O
- IC50 (Steryl-sulfatase [1]): 17 µM

SMILES: C[C@]12CC[C@@H]3c4ccc(O)c(C=O)c4CC[C@H]3[C@@H]1CCC2=O
- Activity [8]: 2%
- Ki (Steryl-sulfatase [9]): 1500 nM
- Kinact [10]: 0.13 min⁻¹
- Ki (Steryl-sulfatase [11]): 1500 nM
- Ratio [12]: 1 ×10⁵ /M/min
- Ki (Steryl-sulfatase [13]): 1500 nM

SMILES: C[C@]12CC[C@@H]3c4ccc(O)c(Br)c4CC[C@H]3[C@@H]1CCC2=O
- IC50 (Steryl-sulfatase [1]): 4.8 µM

SMILES: C[C@]12CC[C@@H]3c4ccc(C=O)cc4CC[C@H]3[C@@H]1CCC2=O
- Inhibition activity (active/inactive) [3]: inactive
- inhibition [4]: inactive

SMILES: C[C@]12CC[C@@H]3c4ccc(O)c(C#N)c4CC[C@H]3[C@@H]1CCC2=O
- IC50 (Steryl-sulfatase [1]): 6.7 µM

SMILES: C[C@]12CC[C@@H]3c4cc(Br)c(O)cc4CC[C@H]3[C@@H]1CCC2=O
- IC50 (Steryl-sulfatase [1]): 40 µM

SMILES: C[C@]12CC[C@@H]3c4ccc(O)c(C=O)c4CC[C@H]3[C@@H]1CC[C@@]2(O)Cc1ccccc1
- inhibition [14]: 95%
- Activity [8]: 14%
- Inhibition activity (active/inactive) [3]: Active
- inhibition [4]: Dose-dependent effect
- Kinact [10]: 0.021 min⁻¹
- Ratio [12]: 2.3 ×10⁵ /M/min
- Ki (Steryl-sulfatase [15]): 85 nM
- Ki (Steryl-sulfatase [13]): 85 nM

SMILES: C[C@]12CC[C@@H]3c4ccc(O)c(C(=O)O)c4CC[C@H]3[C@@H]1CCC2=O
- IC50 (Steryl-sulfatase [1]): 215 µM

SMILES: C[C@]12CC[C@@H]3c4ccc(O)c(CO)c4CC[C@H]3[C@@H]1CCC2=O
- inhibition [2]: 46%

SMILES: C[C@]12CC[C@@H]3c4cc(Br)c(O)c(C=O)c4CC[C@H]3[C@@H]1CCC2=O
- Inhibition activity (active/inactive) [3]: inactive
- inhibition [4]: inactive
- IC50 (Steryl-sulfatase [1]): 145 µM

SMILES: C[C@]12CC[C@@H]3c4ccc(O)c(F)c4CC[C@H]3[C@@H]1CC[C@@]2(O)Cc1ccccc1
- Ki (Steryl-sulfatase [16]): 90 nM
- Ki (Steryl-sulfatase [1]): 30 nM

SMILES: C[C@]12CC[C@@H]3c4ccc(O)c([N+](=O)[O-])c4CC[C@H]3[C@@H]1CCC2=O
- Ki (Steryl-sulfatase [17]): 1400 nM
- IC50 (Steryl-sulfatase [1]): 2.4 µM
